Our source for the MIC and MIC90 values is ChEMBL document CHEMBL4229369, “Design, synthesis and antitubercular evaluation of benzothiazinones containing a piperidine moiety” (Eur J Med Chem, 2018).

Molecules are shown by their SMILES. Values after ≈ are worked out from the molar mass of the structure shown. Where only a bound is given, the exact number is not on record here.

Format in all cases: functional
In assay [1] the test system is Mycobacterium tuberculosis. Nature of the assay: Antitubercular activity against multi-drug resistant Mycobacterium tuberculosis. The procedure, abridged: (§1)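 Inoculum grown to late log phase in Middlebrook 7H9 with 0.2% glycerol, 0.05% Tween 80 and 10% ADC, then washed in PBS, filtered through 8 µm to remove clumps and frozen at -80 °C. Twofold compound dilutions in 7H9-ADC-TG with 2 × 10⁵ CFU per well, 37 °C. Alamar blue and Tween 80 added on day 7, read after 16-24 h (ex 530/em 590 nm). MIC is the lowest concentration giving ≥90% fluorescence reduction versus bacterium-only controls.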

Assay [2] has as its system Mycobacterium tuberculosis. Put plainly: Antitubercular activity against multi-drug resistant Mycobacterium tuberculosis isolate 16883 after 7 days by Alamar blue assay. Particulars: isolate 16883, 168 h. The method in brief: as §1
On the technique in general: Resazurin is reduced to fluorescent resorufin, in cell work by metabolically active cells.

Assay [3] has as its system Mycobacterium tuberculosis. Put plainly: Antitubercular activity against multi-drug resistant Mycobacterium tuberculosis isolate 16995 after 7 days by Alamar blue assay. Particulars: isolate 16995, 168 h. The method in brief: as §1

Broadly, the MIC is the least concentration at which growth counts as inhibited. A low value points to inhibition by little substance. As usually defined, the MIC90 is an inhibitory concentration at the 90% level, which refers to growth in some studies and to a panel of isolates in others. A low value points to higher susceptibility.

For `CN(CC1CCCCC1)C1CCN(c2nc(=O)c3cc(C(F)(F)F)cc([N+](=O)[O-])c3s2)CC1`, the MIC in assay [1] is 0.016 µg/mL (≈ 0.033 µM).

For the compound `O=c1nc(N2CCC(CN3CCC(C(F)(F)F)CC3)CC2)sc2c([N+](=O)[O-])cc(C(F)(F)F)cc12`, the MIC90 in assay [2] and in assay [3] was below 0.016 µg/mL throughout.

For `NNC(=O)c1ccncc1` [ISONIAZID], the MIC90 in assay [2] and in assay [3] was above 40 µg/mL each time.

As for `O=c1nc(N2CCN(CC3CCCCC3)CC2)sc2c([N+](=O)[O-])cc(C(F)(F)F)cc12` [MACOZINONE], the MIC90 in assay [2] and in assay [3] was below 0.016 µg/mL in each case.

Take `CO[C@H]1/C=C/O[C@@]2(C)Oc3c(C)c(O)c4c(O)c(c(/C=N/N5CCN(C)CC5)c(O)c4c3C2=O)NC(=O)/C(C)=C\C=C\[C@H](C)[C@H](O)[C@@H](C)[C@@H](O)[C@@H](C)[C@H](OC(C)=O)[C@@H]1C` [RIFAMPIN]: the MIC90 in assay [2] and in assay [3] was above 40 µg/mL in each case.
